From ChEMBL document CHEMBL3259666, “Discovery of a neuroprotective chemical, (S)-N-(3-(3,6-dibromo-9H-carbazol-9-yl)-2-fluoropropyl)-6-methoxypyridin-2-amine [(-)-P7C3-S243], with improved druglike properties” (J Med Chem, 2014) come the findings set out here.

The subject of data set [1] is Mus musculus. Nature of the data set: Neuroprotective activity in wild type C57BL/J6 mouse assessed as survival of newborn hippocampal neurons at 10 uM, icv administered for 7 days by BrdU staining-based immunohistochemical analysis relative to vehicle-treated control. The data set is classed as functional, organism-based. In outline: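 Adult (12 week old) C57BL/J6 mice, environmentally deprived; compound infused via osmotic minipump into left lateral ventricle at 0.5 μL/h for 7 days. BrdU IP 50 mg kg–1 day–1 for 6 days during infusion; perfusion 24 h after last BrdU. BrdU+ cells in SGZ/dentate gyrus of contralateral hemisphere counted in every fifth 40 μm section, normalized to dentate gyrus volume; mean ± SEM.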

The next data set has as its system NCI-H2009. Nature of the data set: Cytotoxicity against human NCI-H2009 cells. Format: cell-based.
The target in another data set is T1, Cytochrome P450 2C8 (Homo sapiens, UniProt P10632).
T1 sequence (P10632 whole entry): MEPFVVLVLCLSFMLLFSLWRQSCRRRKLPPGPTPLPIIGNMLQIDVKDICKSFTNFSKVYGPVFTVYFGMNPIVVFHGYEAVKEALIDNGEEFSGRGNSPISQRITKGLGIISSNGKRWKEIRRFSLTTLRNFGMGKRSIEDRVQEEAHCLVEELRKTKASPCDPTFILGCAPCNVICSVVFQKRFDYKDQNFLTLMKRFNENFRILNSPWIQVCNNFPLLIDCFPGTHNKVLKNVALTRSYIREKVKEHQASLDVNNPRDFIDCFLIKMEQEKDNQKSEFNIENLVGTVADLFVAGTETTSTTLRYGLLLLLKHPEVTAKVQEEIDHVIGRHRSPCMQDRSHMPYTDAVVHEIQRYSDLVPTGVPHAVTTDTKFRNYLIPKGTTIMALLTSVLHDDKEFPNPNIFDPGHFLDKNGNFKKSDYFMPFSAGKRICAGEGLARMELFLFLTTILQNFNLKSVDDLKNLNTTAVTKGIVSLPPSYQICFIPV
As to the kind of experiment: Inhibition of CYP2C8 (unknown origin). Format: ADME.

Data set [2] is described as follows: Protein binding in plasma (unknown origin) by ultracentrifugation method. Format: ADME, cell-free. Particulars: read-out: PPB.
Another data set addresses Cytochrome P450 2C9 (Homo sapiens, UniProt P11712). As to the kind of experiment: Inhibition of CYP2C9 (unknown origin). Format: ADME.
The target of a further data set is Translocator protein (Homo sapiens, UniProt P30536). As to the kind of experiment: Inhibition of TSPO (unknown origin).
Sequence of Translocator protein (P30536 whole entry, the tested form may be a part): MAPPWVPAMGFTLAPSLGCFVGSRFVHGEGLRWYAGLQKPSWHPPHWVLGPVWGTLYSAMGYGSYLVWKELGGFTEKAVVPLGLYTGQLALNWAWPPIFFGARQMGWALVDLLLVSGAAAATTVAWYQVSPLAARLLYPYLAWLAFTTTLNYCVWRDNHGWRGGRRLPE
Data set [3] concerns Mus musculus. As to the kind of experiment: Neuroprotective activity in wild type C57BL/J6 mouse assessed as survival of newborn hippocampal neurons at 0.1 to 10 uM, icv administered for 7 days by BrdU staining-based microscopy relative to vehicle-treated control. The data set is classed as functional, organism-based. A digest of the protocol: (§1)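 Adult (12-week) wild-type C57BL/J6 mice. Compound infused ICV into the left lateral ventricle by osmotic minipump at 0.5 μL/h for 7 days, with BrdU 50 mg/kg/day IP for 6 days. Perfused 24 h after the last BrdU dose. BrdU antigen unmasked (formamide/SSC at 65 °C, then 2 M HCl); anti-BrdU staining. BrdU+ cells in the contralateral dentate gyrus SGZ counted in every fifth 40 μm section and normalised to dentate gyrus volume.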
(In general: Uptake of a labelled nucleoside into DNA is a usual measure of proliferation.)

The next data set concerns the target Cytochrome P450 3A4 (Homo sapiens, UniProt P08684). Nature of the data set: Inhibition of CYP3A4 (unknown origin). The data set is classed as ADME.
The test system of data set [4] is Mus musculus. Nature of the data set: Neuroprotective activity in substantia nigra of C57Bl/6 mouse neurogenesis model assessed as protection from MPTP-induced cell death in mature neurons at 5 mg/kg/day, ip bid administered for 21 days by immunohistochemical analysis relative to vehicle-treated control. Format: functional, organism-based. In outline:
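MPTP model in adult male C57Bl/6 mice, individually housed 1 week. MPTP free base 30 mg/kg/day IP for 5 days. From day 6 (24 h after the last MPTP dose), compound or vehicle given IP twice daily for 21 days. Mice were then perfused with 4% paraformaldehyde. SNc sectioned at 30 μm intervals and every fourth section stained for TH (DAB, hematoxylin counterstain). TH+ cells counted blinded; mean ± SEM, compared with vehicle + MPTP.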

In another data set the test system is NCI-H2122. Nature of the data set: Cytotoxicity against human NCI-H2122 cells. Format: cell-based.
The target in another data set is T2, Cytochrome P450 2B6 (Homo sapiens, UniProt P20813).
T2 sequence (P20813 whole entry): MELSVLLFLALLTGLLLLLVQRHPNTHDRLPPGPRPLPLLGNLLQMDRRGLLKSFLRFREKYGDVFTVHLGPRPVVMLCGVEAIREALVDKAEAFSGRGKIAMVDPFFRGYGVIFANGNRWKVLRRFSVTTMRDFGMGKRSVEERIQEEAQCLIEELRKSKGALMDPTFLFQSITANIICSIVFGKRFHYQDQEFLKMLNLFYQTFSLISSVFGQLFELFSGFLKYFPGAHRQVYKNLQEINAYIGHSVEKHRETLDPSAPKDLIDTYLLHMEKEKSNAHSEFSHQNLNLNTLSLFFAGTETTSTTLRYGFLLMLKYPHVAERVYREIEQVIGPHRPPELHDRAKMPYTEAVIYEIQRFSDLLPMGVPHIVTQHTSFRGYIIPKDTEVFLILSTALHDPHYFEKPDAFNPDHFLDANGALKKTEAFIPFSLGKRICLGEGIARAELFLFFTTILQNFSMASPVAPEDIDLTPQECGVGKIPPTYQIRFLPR
As to the kind of experiment: Inhibition of CYP2B6 (unknown origin). The data set is classed as ADME.

The target in a further data set is T3, Cytochrome P450 1A2 (Homo sapiens, UniProt P05177).
T3 sequence (P05177 whole entry): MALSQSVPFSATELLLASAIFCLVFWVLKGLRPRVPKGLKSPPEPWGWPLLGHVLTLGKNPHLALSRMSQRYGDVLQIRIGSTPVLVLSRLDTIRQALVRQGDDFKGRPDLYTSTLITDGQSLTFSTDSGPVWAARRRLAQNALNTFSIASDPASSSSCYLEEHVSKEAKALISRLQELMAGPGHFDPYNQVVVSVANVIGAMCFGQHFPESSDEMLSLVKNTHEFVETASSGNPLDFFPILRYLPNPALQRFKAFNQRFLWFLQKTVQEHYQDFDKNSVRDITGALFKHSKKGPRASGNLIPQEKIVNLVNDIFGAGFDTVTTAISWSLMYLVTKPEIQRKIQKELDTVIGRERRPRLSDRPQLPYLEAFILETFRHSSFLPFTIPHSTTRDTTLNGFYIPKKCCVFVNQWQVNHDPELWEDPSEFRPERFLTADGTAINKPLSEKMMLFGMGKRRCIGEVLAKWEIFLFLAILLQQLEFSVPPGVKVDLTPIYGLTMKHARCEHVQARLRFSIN
Nature of the data set: Inhibition of CYP1A2 (unknown origin). The data set is classed as ADME.

Another data set concerns the target hERG (KCNH2) (Homo sapiens, UniProt Q12809). Nature of the data set: Inhibition of human ERG channel at 50 uM by patch clamp technique.
Data set [5] can be described thus: Cytotoxicity against human HCC44 cells. The data set is classed as cell-based.
The next data set deals with Cytochrome P450 2D6 (Homo sapiens, UniProt P10635). As to the kind of experiment: Inhibition of CYP2D6 (unknown origin). Format: ADME.
Sequence of Cytochrome P450 2D6 (P10635 whole entry): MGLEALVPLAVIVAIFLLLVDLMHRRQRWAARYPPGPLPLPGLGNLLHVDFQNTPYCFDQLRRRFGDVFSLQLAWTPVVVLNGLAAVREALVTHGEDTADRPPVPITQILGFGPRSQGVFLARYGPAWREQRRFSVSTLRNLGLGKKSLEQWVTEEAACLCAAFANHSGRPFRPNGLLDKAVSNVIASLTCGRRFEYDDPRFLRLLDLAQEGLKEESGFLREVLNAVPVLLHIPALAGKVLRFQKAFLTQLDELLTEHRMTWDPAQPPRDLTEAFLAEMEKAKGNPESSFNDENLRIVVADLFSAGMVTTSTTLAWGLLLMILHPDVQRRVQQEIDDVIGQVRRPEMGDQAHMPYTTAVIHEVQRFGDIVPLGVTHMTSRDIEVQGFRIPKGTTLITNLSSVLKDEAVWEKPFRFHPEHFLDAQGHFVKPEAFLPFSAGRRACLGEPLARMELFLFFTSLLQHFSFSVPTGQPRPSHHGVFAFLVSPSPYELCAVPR
Data set [6] has as its system Mus musculus. As to the kind of experiment: Neuroprotective activity in wild type C57BL/J6 mouse assessed as survival of newborn hippocampal neurons at 10 uM, icv administered for 7 days by BrdU staining-based microscopy relative to vehicle-treated control. The data set is classed as functional, organism-based. In outline:
as §1

The target in another data set is Cytochrome P450 2C19 (Homo sapiens, UniProt P33261). As to the kind of experiment: Inhibition of CYP2C19 (unknown origin). The data set is classed as ADME.
Sequence of Cytochrome P450 2C19 (P33261 whole entry): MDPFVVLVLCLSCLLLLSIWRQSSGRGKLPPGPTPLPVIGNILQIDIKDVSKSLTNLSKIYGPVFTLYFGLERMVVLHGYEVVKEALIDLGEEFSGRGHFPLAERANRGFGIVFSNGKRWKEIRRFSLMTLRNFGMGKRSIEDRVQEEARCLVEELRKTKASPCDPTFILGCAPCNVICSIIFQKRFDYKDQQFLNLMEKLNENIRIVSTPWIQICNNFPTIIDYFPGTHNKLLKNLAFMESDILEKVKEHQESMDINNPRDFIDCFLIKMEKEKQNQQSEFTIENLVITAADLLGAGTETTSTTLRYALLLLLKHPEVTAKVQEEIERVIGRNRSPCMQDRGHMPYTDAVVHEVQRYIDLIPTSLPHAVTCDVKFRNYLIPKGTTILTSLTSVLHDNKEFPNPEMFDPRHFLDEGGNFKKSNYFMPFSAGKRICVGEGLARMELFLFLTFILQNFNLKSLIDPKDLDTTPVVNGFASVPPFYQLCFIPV

Active and inactive are the calls of the source. The calls are words filed in the database; no cut-off is given here. A value given as a limit tells only on which side of the number the result lay.

Sequence of Cytochrome P450 2C9 (P11712 whole entry): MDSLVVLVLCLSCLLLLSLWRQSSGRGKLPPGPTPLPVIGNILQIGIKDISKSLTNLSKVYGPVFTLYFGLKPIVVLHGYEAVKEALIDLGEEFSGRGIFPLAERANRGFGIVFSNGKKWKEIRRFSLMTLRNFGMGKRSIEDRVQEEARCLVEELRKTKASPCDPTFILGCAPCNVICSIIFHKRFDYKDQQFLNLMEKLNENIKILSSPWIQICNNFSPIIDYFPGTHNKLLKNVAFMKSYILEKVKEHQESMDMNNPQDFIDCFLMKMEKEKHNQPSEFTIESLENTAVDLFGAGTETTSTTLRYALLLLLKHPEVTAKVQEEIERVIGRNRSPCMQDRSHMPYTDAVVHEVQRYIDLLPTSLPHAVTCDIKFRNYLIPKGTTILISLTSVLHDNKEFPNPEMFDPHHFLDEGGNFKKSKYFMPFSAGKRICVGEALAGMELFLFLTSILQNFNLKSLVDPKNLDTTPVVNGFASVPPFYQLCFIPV
Sequence of hERG (KCNH2) (Q12809 whole entry): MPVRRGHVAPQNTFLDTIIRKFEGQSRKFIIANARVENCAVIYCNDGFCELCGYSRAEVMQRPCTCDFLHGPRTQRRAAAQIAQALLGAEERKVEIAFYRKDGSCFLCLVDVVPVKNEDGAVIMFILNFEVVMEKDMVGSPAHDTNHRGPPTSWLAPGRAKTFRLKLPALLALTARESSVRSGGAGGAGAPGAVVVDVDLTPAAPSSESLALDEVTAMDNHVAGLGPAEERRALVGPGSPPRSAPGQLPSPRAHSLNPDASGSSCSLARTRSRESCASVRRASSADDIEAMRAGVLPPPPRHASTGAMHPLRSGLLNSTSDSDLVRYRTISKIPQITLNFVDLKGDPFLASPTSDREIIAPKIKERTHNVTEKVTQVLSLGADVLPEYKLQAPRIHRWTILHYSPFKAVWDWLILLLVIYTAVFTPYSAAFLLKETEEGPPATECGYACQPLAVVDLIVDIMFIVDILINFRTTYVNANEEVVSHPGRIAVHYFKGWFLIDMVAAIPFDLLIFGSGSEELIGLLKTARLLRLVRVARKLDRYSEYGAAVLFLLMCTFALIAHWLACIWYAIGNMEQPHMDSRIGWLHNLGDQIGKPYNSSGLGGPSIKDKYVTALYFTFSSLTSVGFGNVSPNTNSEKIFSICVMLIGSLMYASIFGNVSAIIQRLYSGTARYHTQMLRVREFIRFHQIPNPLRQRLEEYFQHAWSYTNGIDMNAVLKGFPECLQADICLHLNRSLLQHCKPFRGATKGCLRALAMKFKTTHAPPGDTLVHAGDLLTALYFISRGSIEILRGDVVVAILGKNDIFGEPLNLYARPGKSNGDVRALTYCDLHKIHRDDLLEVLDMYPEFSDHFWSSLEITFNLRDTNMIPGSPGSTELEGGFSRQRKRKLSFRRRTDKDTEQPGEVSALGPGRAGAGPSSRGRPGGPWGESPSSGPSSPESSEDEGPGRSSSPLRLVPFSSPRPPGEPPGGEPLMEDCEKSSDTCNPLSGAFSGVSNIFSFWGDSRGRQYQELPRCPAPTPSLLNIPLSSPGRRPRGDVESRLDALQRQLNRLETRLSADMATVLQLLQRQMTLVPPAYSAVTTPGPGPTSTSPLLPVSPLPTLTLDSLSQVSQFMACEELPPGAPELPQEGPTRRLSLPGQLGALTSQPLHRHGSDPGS
Sequence of Cytochrome P450 3A4 (P08684 whole entry): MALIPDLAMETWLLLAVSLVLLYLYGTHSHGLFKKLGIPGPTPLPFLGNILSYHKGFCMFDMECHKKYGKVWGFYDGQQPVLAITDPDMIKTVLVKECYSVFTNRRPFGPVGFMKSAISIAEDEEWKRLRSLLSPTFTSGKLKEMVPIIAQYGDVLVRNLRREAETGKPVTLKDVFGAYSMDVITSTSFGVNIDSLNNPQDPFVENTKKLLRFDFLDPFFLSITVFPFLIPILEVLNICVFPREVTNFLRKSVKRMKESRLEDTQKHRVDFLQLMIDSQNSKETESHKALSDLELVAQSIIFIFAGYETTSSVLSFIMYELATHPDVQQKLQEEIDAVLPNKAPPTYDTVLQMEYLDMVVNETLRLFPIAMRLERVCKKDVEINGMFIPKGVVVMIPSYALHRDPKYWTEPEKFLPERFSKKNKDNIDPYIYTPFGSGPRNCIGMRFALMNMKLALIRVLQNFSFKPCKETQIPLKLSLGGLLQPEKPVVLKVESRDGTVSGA

With `NCC(O)Cn1c2ccc(Br)cc2c2cc(Br)ccc21` (stereo unspecified), in the data set on Mus musculus [1], the result was Active.

On to `COc1cccc(NCC(O)Cn2c3ccc(Br)cc3c3cc(Br)ccc32)n1` (stereo unspecified), for which, in the data set on Mus musculus [1], the outcome was Active.

As a reminder, the IC50 is the point on the concentration scale where inhibition reaches its midpoint. A lower IC50 goes with greater potency in that assay. The inhibition is how much of the control response was suppressed. A high value points to a strong effect. Turning to `COc1cccc(NC[C@H](F)Cn2c3ccc(Br)cc3c3cc(Br)ccc32)n1`, the IC50 in the data set on NCI-H2009 was more than 10 µM; against Translocator protein, 0.35 µM; in the data set with NCI-H2122, more than 10 µM; on Cytochrome P450 1A2, 20 µM; in data set [5], more than 10 µM; on Cytochrome P450 2C19 it was 1.9 µM. Besides, the “inhibition (INH)” value on Cytochrome P450 2C8, at Cytochrome P450 2C9, against Cytochrome P450 3A4, against Cytochrome P450 2B6 and at Cytochrome P450 2D6 was “Active” throughout. Further, in [2], the fraction unbound is less than 0.01. In addition, the result in the data set on Mus musculus [3], in the data set with Mus musculus [4] and in the data set with Mus musculus [6] was Active. For the same compound, the inhibition at 50 µM against hERG (KCNH2) was less than 15%.

The compound `COc1cccc(NC[C@@H](F)Cn2c3ccc(Br)cc3c3cc(Br)ccc32)n1` had an IC50 on Translocator protein of 0.68 µM. The outcome in the data set on Mus musculus [3] and in the data set with Mus musculus [4] was inactive.
